How the values were obtained:
[1] = AUC in chronic SCW-induced arthritis Lewis rat model plasma at ED80 concentration; format: ADME, cell-free
Method in brief: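 Female Lewis rats (125-140 g) received a single i.p. streptococcal cell wall injection. Animals showing the acute phase were pooled, 4-8 per group over three experiments. Dosing was oral gavage b.i.d., days 10-21, in methylcellulose-Tween-20 vehicle. Hind paw volume was read by displacement plethysmometer on day 21, as % inhibition of swelling. Plasma was sampled up to 11 h after the last dose, 3 rats per dose. ED values came from fitted curves.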

[2] = target: T1, Mitogen-activated protein kinase kinase kinase 5 (Homo sapiens, UniProt Q99683); assay: Inhibition of ASK1 (unknown origin)
T1 sequence (Q99683 whole entry): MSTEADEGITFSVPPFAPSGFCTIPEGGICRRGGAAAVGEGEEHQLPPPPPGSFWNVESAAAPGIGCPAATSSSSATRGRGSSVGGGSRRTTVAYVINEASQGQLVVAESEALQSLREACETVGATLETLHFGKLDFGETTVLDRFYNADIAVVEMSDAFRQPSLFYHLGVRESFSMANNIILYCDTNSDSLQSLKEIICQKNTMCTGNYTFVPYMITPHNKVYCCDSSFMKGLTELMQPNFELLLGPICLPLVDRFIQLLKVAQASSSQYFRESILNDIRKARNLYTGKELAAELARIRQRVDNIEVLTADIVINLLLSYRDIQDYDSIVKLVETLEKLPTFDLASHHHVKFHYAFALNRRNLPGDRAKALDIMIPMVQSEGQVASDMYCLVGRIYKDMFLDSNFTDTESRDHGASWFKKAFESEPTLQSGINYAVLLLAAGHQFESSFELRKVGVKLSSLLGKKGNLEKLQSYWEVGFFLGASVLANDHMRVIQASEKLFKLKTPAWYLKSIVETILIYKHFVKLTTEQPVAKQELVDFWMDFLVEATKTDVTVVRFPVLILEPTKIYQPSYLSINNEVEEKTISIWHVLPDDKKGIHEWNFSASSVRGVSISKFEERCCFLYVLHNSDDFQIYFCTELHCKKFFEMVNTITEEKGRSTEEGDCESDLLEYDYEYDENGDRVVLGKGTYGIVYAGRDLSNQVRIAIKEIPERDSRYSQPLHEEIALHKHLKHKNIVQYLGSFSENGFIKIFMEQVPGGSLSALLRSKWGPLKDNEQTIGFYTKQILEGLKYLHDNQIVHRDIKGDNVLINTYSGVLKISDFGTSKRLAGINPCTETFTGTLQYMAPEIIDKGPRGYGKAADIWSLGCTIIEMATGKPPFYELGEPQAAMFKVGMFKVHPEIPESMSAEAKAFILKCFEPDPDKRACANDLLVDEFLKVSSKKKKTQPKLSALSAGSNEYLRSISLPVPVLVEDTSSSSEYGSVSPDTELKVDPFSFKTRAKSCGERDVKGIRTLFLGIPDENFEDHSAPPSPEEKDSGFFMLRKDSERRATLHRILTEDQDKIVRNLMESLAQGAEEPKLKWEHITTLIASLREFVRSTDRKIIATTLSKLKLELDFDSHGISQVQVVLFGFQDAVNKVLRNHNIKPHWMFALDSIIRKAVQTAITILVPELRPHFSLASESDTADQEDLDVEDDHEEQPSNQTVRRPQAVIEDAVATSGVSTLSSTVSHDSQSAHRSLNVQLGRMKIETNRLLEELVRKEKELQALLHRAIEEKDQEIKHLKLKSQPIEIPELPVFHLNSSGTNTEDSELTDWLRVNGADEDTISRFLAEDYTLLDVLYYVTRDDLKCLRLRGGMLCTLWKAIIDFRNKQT
Method in brief: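 Kinase panel: 200 kinases were first screened at 1 μM inhibitor for percent inhibition. Those above 50% inhibition were then titrated for IC50. MgATP was fixed at the Km(app) determined for each enzyme.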

[3] = Inhibition of MK2 activity in LPS induced human Whole blood cell preincubated with compound for 1 hr followed by LPS induction and measured after 30 mins by Dissociation enhanced lanthanide fluoro-immuno assay; format: functional, cell-based
Method in brief: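 Whole blood was stimulated with LPS 100 ng/ml for 30 min. Phospho-Ser82 HSP27 and total HSP27 in lysates were read by DELFIA immunoassay.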

[4] = AUC (0 to infinity) in Sprague-Dawley rat at 3 mg/kg, po measured upto 24 hrs by […] analysis; format: ADME, organism-based; conditions: in vivo
Method in brief: (§1)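 Male Sprague-Dawley rats (275-300 g), carotid-catheterized and acclimated overnight. Dosing was i.v. at 1 mpk (n=2) in 70% saline/20% PEG-400/10% ethanol, or oral at 3 mpk (n=3) as a suspension in 0.5% HPMC/Tween. Plasma drug was measured by LC-MS/MS. Cmax and Tmax were read from individual profiles. t½ came from the terminal log-linear slope and AUC by the linear trapezoidal rule. CL = dose/AUC0-∞, Vdss = CL×MRT, F = dose-normalized AUC po/iv.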

[5] = Oral bioavailability in Sprague-Dawley rat at 3 mg/kg measured upto 24 hrs by […] analysis; format: ADME, organism-based; conditions: in vivo; method in brief: as §1
[6] = Plasma protein binding in rat; format: ADME, cell-free
Method in brief: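 Binding to rat and human plasma was measured in vitro by ultracentrifugation.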

AUC [1]: 117 µM·h | IC50 [2]: 60 nM | IC50 [3]: 1600 nM | AUC(0-inf) [4]: 1.8 µM·h | bioavailability [5]: 46% | PPB [6]: 92.1%
SMILES: Cc1ccc(-c2ccc3c(ccc4sc5c(c43)NC[C@@H](C)NC5=O)n2)cn1
